ABHD5-PLIN5 inh: blocks binding of human ABHD5 to perilipin-5; inhibition, % at 4 µM; Split G. princeps luciferase complementation, luminescence, 4 h; 360,000 compounds, 0.78% hits; Q00G26+Q8WTS1;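 active = inhibition above the mean inhibition across every tested compound plus 3 SD, cut at about 22% in these data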;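 note: 0% = DMSO only wells and the 100% control is not disclosed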
Rad51 HR inh: Rad51 (human) homologous recombination inhibition. hRad51 DNA strand exchange, fluorescence dequenching. AID 1385. Q06609. 200,000 compounds, 0.085% hits. inhibition, % at 10 µM;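 active = inhibition above 40% at the single screening dose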;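 note: 0% = DMSO control wells and 100% = blanks with heterologous ssDNA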
Target sequence (Q06609 whole entry, looked up): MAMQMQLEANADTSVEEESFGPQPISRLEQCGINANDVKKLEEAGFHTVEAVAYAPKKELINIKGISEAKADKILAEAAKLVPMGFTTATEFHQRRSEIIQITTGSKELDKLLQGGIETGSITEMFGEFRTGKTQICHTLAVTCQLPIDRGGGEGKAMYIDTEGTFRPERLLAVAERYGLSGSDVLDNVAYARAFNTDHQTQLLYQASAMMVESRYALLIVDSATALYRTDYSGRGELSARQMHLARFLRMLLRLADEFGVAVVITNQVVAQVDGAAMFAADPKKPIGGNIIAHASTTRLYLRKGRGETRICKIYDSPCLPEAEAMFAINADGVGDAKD
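material = hRad51 filaments on single-stranded DNA | timing = filaments 15 min 37 °C, then compound 30 min | signal = FRET fluorescence dequenching, excitation 485 nm, emission 520 nm | benchmarks = control wells and blank wells on each plate | evaluation = percent inhibition relative to plate controls and blanks | compound = 10 µM final, single point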
Hsp70 activator: transcriptional activators of Hsp70. AID 1203. HeLa Hsp70 promoter luciferase reporter, luminescence; scaled: vehicle 0, proteasome-inhibitor control 100%. activation, % at 10 µM. 200,000 compounds, 0.04% hits;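 active = activation above the mean across all tested compounds plus 3 SD, cutoff set per campaign, cut at about 5.5% in these data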;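 note: 100% = MG132 at 30 µM as the positive control and 0% = DMSO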
FXN GAA850 act: increases GAA850 frataxin promoter reporter activity; HEK293 lucGAA850 FXN promoter luciferase reporter, 24 h; percent of 10 µM SAHA response; activation, % at 6 µM; 360,000 compounds, 0.56% hits;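 active = activation above the average of all compounds screened plus 3 SD, cutoff fixed separately per campaign, cut at about 7.5% in these data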;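 note: 0% = DMSO wells and 100% = 10 µM SAHA wells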
TAG inh: reduces triacylglycerol accumulation in H9c2 cells; Nile Red lipid (TAG) fluorescence; cells loaded with 200 µM oleic acid; inhibition, % at 12.5 µM; 230,000 compounds, 0.66% hits; AID 651582;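 active = pattern-corrected inhibition of lipid staining of at least 50% with the nuclear-stain viability signal not falling by more than 50%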;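 note: 0% = DMSO wells and 100% = triacsin C control wells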
HIF activator: HIF pathway transcriptional activation; U2OS HRE-luciferase reporter, luminescence; normalized: DMSO 0%, desferrioxamine 100%; activation, % at 7.5 µM (by protocol); 300,000 compounds, 0.32% hits;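 active = mean activation of at least 10% of the iron chelator positive control signal, with at least half of replicates also reaching 10%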
An asterisk follows results filed as active; i = inactive; . = not tested or not shown. Compounds with a hit are over-represented: about 1.9% of the library has one in this group of screens.

SMILES | ABHD5-PLIN5 inh | Rad51 HR inh | Hsp70 activator | FXN GAA850 act | TAG inh | HIF activator
CCCCCCc1nc(C(N)=O)c2[nH]c(=O)n(-c3ccc(OCC)cc3)c2n1 | 1.3 | . | . | 2.3 | . | -0.7
Cc1ccc(/C=C2\Oc3c(ccc(O)c3CN3CCN(CCO)CC3)C2=O)cc1 | 22.8* | -15.2 | -0.1 | 1.1 | . | 0.0
CC(C)c1ccc(/C=C2\Oc3c(ccc(O)c3CN3CCN(C)CC3)C2=O)cc1 | 10.5 | -28.0 | -0.2 | 1.3 | . | 0.0
CCCCC(=O)N1CCN(c2nc3ccc(F)cc3s2)CC1 | 7.3 | . | . | 3.8 | . | 9.8*
CCNC(=O)C1CCCN(C(=O)c2ccc(-c3ccccc3)cc2)CC1 (stereo unspecified) | 3.9 | . | . | -0.4 | 25.8 | .
Cc1cc(NC(=O)CCC(=O)N(CC(=O)NC2CCCC2)c2ccc(Cl)cc2)no1 | -9.6 | . | . | 0.4 | . | -0.6
CC(=O)Nc1ccc(OCc2cccc([N+](=O)[O-])c2)cc1 | 0.1 | 15.2 | 0.7 | 5.6 | -8.5 | 2.8
C#CCOCCOCCOCCNc1nc(N2CCN(C(=O)CCCCCCCCCCNC(=O)[C@H](CCCCN)n3cc(CCO)nn3)CC2)nc(N2CCN(C(=O)CCCCCCCCCCNC(=O)[C@H](CCCCN)n3cc(CCCC(=O)O)nn3)CC2)n1 | 15.6 | . | . | 0.7 | -2.9 | .
COc1cccc(OC)c1NC(=O)CN(C)S(=O)(=O)c1ccc2c(c1)OCCO2 | -0.2 | . | . | 1.3 | . | 0.0
CC(C)(C)C(=O)Nc1ccc(C(=O)OC2CCCCC2)cc1 | -7.0 | i | 0.3 | 10.5* | . | 1.0
CCCCC(NC(=O)CCc1c(C)c2cc3c4c(oc3c(C)c2oc1=O)CCCC4)C(=O)O (stereo unspecified) | 5.0 | . | . | -3.5 | . | 2.3
O=C(NN=Cc1c(O)ccc2ccccc12)c1ccncc1 | 4.1 | . | . | -10.5 | 32.3 | .
COc1ccccc1-n1c(SCC(=O)NCc2ccc3c(c2)OCO3)nc2cc([N+](=O)[O-])ccc21 | 22.7* | 19.2 | -0.2 | 4.7 | . | 2.2
Cc1onc(-c2ccccc2)c1C(=O)Nc1ccc(S(=O)(=O)N2CCCC2)cc1 | 0.6 | -2.2 | -0.3 | -1.6 | 14.2 | 86.7*
COc1cc(/C=C2/NC(=O)N(Cc3ccccc3F)C2=O)ccc1Oc1ccc([N+](=O)[O-])cn1 | 3.9 | -2.4 | -0.3 | 0.8 | 10.7 | 0.2
c1ccc(CSC2=NNC(c3ccccn3)S2)cc1 (stereo unspecified) | -8.7 | 0.0 | . | 5.8 | 66.5* | 13.9*
Cc1cc(=O)oc2cc(OCC(=O)N3CCCC3)c(Cl)cc12 | -4.1 | . | . | -0.3 | 10.2 | .
c1ccc(CC2CCN(c3ncnc4sccc34)CC2)cc1 | -6.8 | -21.7 | -0.3 | -4.7 | -8.9 | 0.4
COc1ccc(CNC[C@@H](CCCCN(C)Cc2ccc(OC)cc2)N2C[C@H](c3ccccc3)N(CCc3ccc(Cl)c(Cl)c3)C(=O)C2=O)cc1 | 31.6* | -6.9 | 0.2 | -5.6 | 128.8 | 4.5
O=C(Nc1nc(-c2ccco2)c(-c2ccco2)s1)C1CC(=O)N(c2ccc3c(c2)OCCO3)C1 (stereo unspecified) | 32.6* | 3.4 | 0.1 | -3.9 | 13.6 | 0.7
CC(=O)Nc1ccc(NC(=O)CSc2ccccn2)cc1 | 11.8 | . | -0.1 | -0.2 | . | 1.2
Cc1ccc(S(=O)(=O)N2CCOC23CCN(C(=O)c2cc(Cl)ccc2Cl)CC3)cc1 | 0.9 | . | . | -0.6 | . | 70.1*
O=C(CN(Cc1ccco1)C(=O)CCC(=O)Nc1nccs1)NCc1ccccc1 | 13.1 | 124.7* | 0.0 | -2.2 | 1.5 | 0.3
CCCCNC(=O)CN1C(=O)COc2ccc(S(=O)(=O)N3CCCCCC3)cc21 | -3.5 | . | . | 1.0 | . | 46.1*
COCc1cc(C)nc2sc(C(=O)NCCO)c(-n3cccc3)c12 | -0.4 | 44.8* | -0.1 | 1.0 | 6.1 | 0.1
SMILES | ABHD5-PLIN5 inh | Rad51 HR inh | Hsp70 activator | FXN GAA850 act | TAG inh | HIF activator
COCc1ccc(O)c2ncccc12 | 0.8 | -0.6 | -0.1 | 0.5 | 100.0* | 1.0
COc1cc2c(cc1OC)C(C)N(S(=O)(=O)c1ccc(Cl)nc1)CC2 (stereo unspecified) | 5.9 | . | . | 1.3 | . | 15.5*
CCOC(=O)CN1C(=N)N(c2nc(NC(C)C)nc(NC(C)C)n2)CC1=O | 0.3 | 7.7 | -0.3 | -0.3 | . | 11.5*
CCN(CC)C(=O)C1=C(C)N(CCCOC)C(=O)C(CC(=O)NCCCN(C)C)C1 (stereo unspecified) | 9.9 | . | . | 0.4 | 4.1 | .
O=[N+]([O-])c1cccc(/C=N/Nc2nc(NCc3ccccc3)nc(N3CCOCC3)n2)c1O | 7.0 | . | -0.2 | -2.7 | -7.3 | 18.6*
CC(C)CN1C(=O)c2ccc(C(=O)Nc3ccccc3C(=O)O)cc2C1=O | -4.0 | . | . | 1.7 | . | 0.2
COc1ccc(CCn2c(C)ccc2C)cc1OC | . | -5.2 | -0.3 | . | . | -0.2
COc1ccc(-c2noc(CN(C)C(=O)Nc3ccccc3)n2)cc1 | -0.3 | 4.5 | -0.2 | 2.4 | . | 0.3
O=C(NCc1cccs1)c1nc(-c2cccs2)no1 | -4.6 | 41.3* | -0.4 | 2.4 | . | 1.4
N#C/C(=C/c1ccc(N2CCCCCC2)o1)c1cccc(F)c1 | 59.4* | -0.2 | 1.4 | 5.6 | . | -0.6
CC(C)NC1(C#N)CCN(Cc2ccccc2)CC1 | -11.5 | . | . | -0.6 | 2.4 | .
CC1(OC(=O)c2cccs2)C(=O)C=C2C=C(C3CC3)OC=C2C1=O (stereo unspecified) | 3.8 | -5.3 | . | 1.6 | -7.0 | 111.9*
CCn1cc(Cl)c(C(=O)N2N=C(c3ccc4ccccc4c3)CC2c2ccccc2O)n1 (stereo unspecified) | 0.5 | 6.4 | -0.1 | 2.3 | 19.2 | 0.1
CCC(C)c1ccccc1NC(=O)COC(=O)c1ccc2[nH]c3c(c2c1)CCCC3 (stereo unspecified) | -4.8 | -7.5 | -0.3 | 2.0 | 15.4 | 1.1
CC1CCCC(NC(=O)COC(=O)/C=C/c2ccc(F)cc2)C1C (stereo unspecified) | -9.7 | . | . | 0.1 | -82.9 | .
O=C(O)c1cc(Nc2cc(Cl)c3nonc3c2[N+](=O)[O-])ccc1O | 22.9* | . | . | -1.2 | . | -1.5
COc1cc(/C=C/C(=O)CC(=O)/C=C/c2ccc(O)c(OC)c2)ccc1O | 31.5* | -386.5 | -0.2 | 0.4 | 14.3 | 1.0
O=C(Nc1c2ccccc2nc2ccccc12)C(Cl)(Cl)Cl | 4.9 | -4.0 | 0.3 | -0.5 | 66.1* | 0.2
CC(C)C(NC(=O)c1ccc(F)cc1)C(=O)N1CCN(C(=O)c2ccco2)CC1 (stereo unspecified) | -9.2 | . | . | 0.0 | -17.9 | .
O=C1CCCCN1CCCC(=O)N1CCCC(Nc2ccccc2)C1 (stereo unspecified) | 11.2 | . | . | 0.2 | -10.6 | -0.5
CC(=O)N1C(=O)C2(NCC(C)N2)c2ccccc21 (stereo unspecified) | -6.6 | . | . | 0.5 | 7.1 | .
Cc1cccc2sc(NC(=O)CCNS(=O)(=O)c3cccs3)nc12 | -3.4 | -0.7 | -0.3 | -1.1 | 64.9* | -1.0
O=C1C(=Cc2ccncc2)CCCc2ccccc21 | 17.8 | . | . | 0.2 | -17.9 | .
COc1ccc(/C=N/NC(=S)Nc2cc(S(=O)(=O)N3CCOCC3)ccc2N2CCOCC2)cc1O | -0.7 | . | 0.3 | -0.7 | 12.5 | 34.9*
COc1ccc(N2CCN(c3ccc(N4C(=O)COCC4=O)cc3[N+](=O)[O-])CC2)cc1 | 0.7 | 1.7 | -0.5 | 0.1 | . | -0.2
CC(C)NC(=S)NN=C1c2ccccc2-c2ccccc21 | 3.3 | -4.5 | 0.0 | 2.6 | -18.3 | 26.4*
